Source: PMC9401513 (Clinical Cancer Research, 2021)
Entries after “also recorded” stand apart in the source; their conditions may differ.

Experiments:
[1] = test system: patients with advanced solid tumors; assay: Dose-limiting toxicity, MTD and RP2D determination; assay type: in vivo, human
How it was run: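 Dose escalation followed the modified toxicity probability interval method. Target DLT rate was 25%, with an acceptable interval of 20–30%, a beta(0.75, 0.65) prior and a 0.975 exclusion threshold. DLTs were treatment-related events in cycle 1, monitored over 28 days: grade 4 neutropenia >7 days, grade ≥3 nonhematologic nonhepatic toxicity, or >2-week cycle delay. MTD was the highest dose with DLT rate <0.30 in ≥9 evaluable patients. Dosing was IV every 3 weeks (0.2–3.7 mg/kg) or every 2 weeks (2.1, 2.8, 3.2 mg/kg).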

[2] = Clinical pharmacokinetics; assay type: in vivo, human; settings: for systemic exposure (AUCtau, Cmax) versus dose: 0.2 to 3.7 mg/kg every 3 weeks dose levels of PF-06647020; for Cmax: ADC, Cycle 1 single dose, geometric mean (geometric % CV)
[3] = test system: platinum-resistant ovarian cancer; assay: Objective tumor response by RECIST v1.1, ovarian cancer; assay type: in vivo, human
How it was run: (§1)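 Investigators assessed tumor response by RECIST v1.1 every 6 weeks (every-3-weeks cohorts) or every 8 weeks (every-2-weeks cohorts). CR and PR in expansion cohorts were confirmed by repeat assessment at least 4 weeks later, and ORR was calculated. NSCLC patients were preselected for moderate-to-high tumor PTK7 by IHC. Later TNBC patients were preselected for moderately high-to-high PTK7. Ovarian cancer patients were platinum-resistant and not preselected.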

[4] = test system: advanced NSCLC; assay: Objective tumor response by RECIST v1.1, NSCLC; assay type: in vivo, human
How it was run: as §1

[5] = test system: patient-derived xenograft models; settings: cited from earlier work
[6] = every 2 weeks, N = 19, (95% CI)
[7] = every 3 weeks, N = 44, (95% CI)
[8] = every 2 weeks, N = 6, (95% CI), NR, not reached
[9] = every 3 weeks, N = 25, (95% CI)

B1: cofetuzumab pelidotin (conjugate, chains of the INN, looked up)
VH: QVQLVQSGPEVKKPGASVKVSCKASGYTFTDYAVHWVRQAPGKRLEWIGVISTYNDYTYNNQDFKGRVTMTRDTSASTAYMELSRLRSEDTAVYYCARGNSYFYALDYWGQGTSVTVSS
VL: EIVLTQSPATLSLSPGERATLSCRASESVDSYGKSFMHWYQQKPGQAPRLLIYRASNLESGIPARFSGSGSGTDFTLTISSLEPEDFAVYYCQQSNEDPWTFGGGTKLEIK
modifications: auristatin-0101 payload, vc linker
For B1, the DLT observed ([1]; 2.8 mg/kg every 2 weeks, n = 10) was “grade 3 neutropenic infection in 1 patient”, the DLT observed ([1]; 3.2 mg/kg every 2 weeks, n = 12) was “grade 3 abdominal pain in 2 patients” and the DLTs reported ([1]; 3.7 mg/kg every 3 weeks (highest dose), n = 6, two DLTs) was “grade 3 headache and fatigue; also recorded: grade 3 headache and grade 3 fatigue”. The DLT rate ([1]; 3.7 mg/kg every 3 weeks, n = 6) was 33%, the MTD ([1]; every 2 weeks regimen, dose levels 2.1-3.2 mg/kg) was “not reached” and the “MTD (estimated as protocol specified)” value ([1]; every 3 weeks) was 2.8 mg/kg. For the same molecule, the “RP2D (recommended phase II dose)” value ([1]; every 3 weeks) was 2.8 mg/kg, the “AUC ratio between ADC and total antibody” value ([2]; 2.8 mg/kg every 3 weeks) was “approximately 0.9” and the “systemic exposure (AUCtau, Cmax) versus dose” value [2] was “generally increased in a dose-related manner”. For the same molecule, the “systemic exposure (AUCtau, Cmax) versus dose” value ([2]; listed as ADC) was “generally increased in a dose-proportional manner”, the Cmax ([2]; 2.8 mg/kg Q2W IV) was 99.7 µg/mL and the Cmax ([2]; 2.8 mg/kg Q3W IV) was 79.8 µg/mL. For the same molecule, the “CR (number)” value ([3]; 2.1 mg/kg every 3 weeks) was 1, the “CR (number)” value ([3]; 2.8 mg/kg every 2 weeks) was 1 and the “PR (number)” value ([3]; 2.8 mg/kg every 2 weeks) was 2. For the same molecule, the “CR (number)” value ([3]; 3.2 mg/kg every 2 weeks) was 1, the “PR (number)” value ([3]; 3.2 mg/kg every 2 weeks) was 1 and the “overall objective response rate” value ([3]; both regimens, n = 63) was 27%. The “patients achieving CR” value ([3]; every 2 weeks) was 11%, the “patients achieving PR” value ([3]; every 2 weeks) was 16% and the ORR [3, 6] was 26 (9–51) %. For the same molecule, the mDOR [3, 6] was 6.5 (3.9–8.3) mo, the mPFS [3, 6] was 3.8 (3.1–7.4) mo and the “patients achieving CR” value ([3]; every 3 weeks) was 7%. The “patients achieving PR” value ([3]; every 3 weeks) was 21%, the ORR [3, 7] was 27 (15–43) % and the mDOR [3, 7] was 4.2 (2.8–8.3) mo. For the same molecule, the mPFS [3, 7] was 2.9 (2.3–5.5) mo, the “PRs (number)” value ([4]; 2.8 mg/kg every 3 weeks) was 4 and the “PRs (number)” value ([4]; 3.2 mg/kg every 2 weeks) was 2. For the same molecule, the “overall objective response rate” value ([4]; both regimens, n = 31) was 19%, the CR ([4]; every 2 weeks, N = 6) was 0 N and the PR ([4]; every 2 weeks, N = 6) was 2 N. The ORR ([4]; every 2 weeks, N = 6, (95% CI)) was 33 (4–78) %, the mDOR [4, 8] was “NR (3.7–NR)” and the mPFS [4, 8] was 2.7 (1.0–NR) mo. For the same molecule, the CR ([4]; every 3 weeks, N = 25) was 0 N, the PR ([4]; every 3 weeks, N = 25) was 4 N and the ORR [4, 9] was 16 (5–36) %. For the same molecule, the mDOR [4, 9] was 5.7 (1.5–9.9) mo, the mPFS [4, 9] was 2.9 (1.4–6.1) mo and the “antitumor activity compared with standard chemotherapy” value ([5]; patient-derived xenograft models) was “greater antitumor activity than standard chemotherapy”. The “antitumor effect in patient-derived xenograft models” value ([5]; preclinical) was “sustained tumor regression” and the “effect on tumor-initiating cells (TICs)” value ([5]; serial transplantation experiments) was “reduced the frequency of TICs”.
